Source: ChEMBL document CHEMBL3102806, “1,2,4-Triazole/oxime hybrids as new strategy for nitric oxide donors: Synthesis, anti-inflammatory, ulceroginicity and antiproliferative activities” (Eur J Med Chem, 2014)

Assays:
[1] = test system: T47D; assay: Growth inhibition of human T47D cells assessed as cell growth at 10^-5 M after 48 hrs by sulforhodamine B assay relative to control; assay type: functional; details: read-out: Activity
Summary of the method: (§1)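 NCI primary screen across about 60 human tumour cell lines. Single dose of 10^-5 M, cultures incubated 48 h, end point by sulforhodamine B protein staining read spectrophotometrically. Results are given as percent growth of treated cells relative to untreated control cells.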

[2] = test system: MDA-MB-231; assay: Growth inhibition of human MDA-MB-231 cells assessed as cell growth at 10^-5 M after 48 hrs by sulforhodamine B assay relative to control; assay type: functional; details: MDA-MB-231, 48 h, read-out: Activity
Summary of the method: (§2)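 NCI primary screen, one-dose format across about 60 human tumour cell lines. Single addition at 10^-5 M with 48 h incubation; SRB protein-binding dye end point read spectrophotometrically. Reported as percent growth of treated cells versus untreated controls.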

[3] = test system: SN12C; assay: Growth inhibition of human SN12C cells assessed as cell growth at 10^-5 M after 48 hrs by sulforhodamine B assay relative to control; assay type: functional; details: read-out: Activity; summary of the method: as §1
[4] = test system: A498; assay: Growth inhibition of human A498 cells assessed as cell growth at 10^-5 M after 48 hrs by sulforhodamine B assay relative to control; assay type: functional; details: A498, 48 h, read-out: Activity
Summary of the method: (§3)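 NCI ~60 human tumour cell line screen. Single concentration of 10^-5 M added to cultures for 48 h. End point by sulforhodamine B protein staining read spectrophotometrically. Percent growth relative to untreated control cells.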

[5] = test system: SK-OV-3; assay: Growth inhibition of human SKOV3 cells assessed as cell growth at 10^-5 M after 48 hrs by sulforhodamine B assay relative to control; assay type: functional; details: SK-OV-3, 48 h, read-out: Activity; summary of the method: as §1
[6] = test system: OVCAR-8; assay: Growth inhibition of human OVCAR8 cells assessed as cell growth at 10^-5 M after 48 hrs by sulforhodamine B assay relative to control; assay type: functional; details: OVCAR-8, 48 h, read-out: Activity; summary of the method: as §2
[7] = Growth inhibition of human OVCAR4 cells assessed as cell growth at 10^-5 M after 48 hrs by sulforhodamine B assay relative to control; assay type: functional; details: OVCAR-4, 48 h, read-out: Activity; summary of the method: as §2
[8] = test system: OVCAR-3; assay: Growth inhibition of human OVCAR3 cells assessed as cell growth at 10^-5 M after 48 hrs by sulforhodamine B assay relative to control; assay type: functional; details: OVCAR-3, 48 h, read-out: Activity; summary of the method: as §2
[9] = test system: IGROV-1; assay: Growth inhibition of human IGROV1 cells assessed as cell growth at 10^-5 M after 48 hrs by sulforhodamine B assay relative to control; assay type: functional; details: IGROV-1, 48 h, read-out: Activity; summary of the method: as §3
[10] = Growth inhibition of human UACC257 cells assessed as cell growth at 10^-5 M after 48 hrs by sulforhodamine B assay relative to control; assay type: functional; details: UACC-257, 48 h, read-out: Activity; summary of the method: as §1
[11] = test system: SK-MEL-5; assay: Growth inhibition of human SK-MEL-5 cells assessed as cell growth at 10^-5 M after 48 hrs by sulforhodamine B assay relative to control; assay type: functional; details: SK-MEL-5, 48 h, read-out: Activity; summary of the method: as §1
[12] = test system: SK-MEL-28; assay: Growth inhibition of human SK-MEL-28 cells assessed as cell growth at 10^-5 M after 48 hrs by sulforhodamine B assay relative to control; assay type: functional; details: SK-MEL-28, 48 h, read-out: Activity; summary of the method: as §1
[13] = test system: Malme-3M; assay: Growth inhibition of human MALME-3M cells assessed as cell growth at 10^-5 M after 48 hrs by sulforhodamine B assay relative to control; assay type: functional; details: read-out: Activity; summary of the method: as §2
[14] = test system: LOX IMVI; assay: Growth inhibition of human LOXIMVI cells assessed as cell growth at 10^-5 M after 48 hrs by sulforhodamine B assay relative to control; assay type: functional; details: read-out: Activity; summary of the method: as §2
[15] = test system: U-251; assay: Growth inhibition of human U251 cells assessed as cell growth at 10^-5 M after 48 hrs by sulforhodamine B assay relative to control; assay type: functional; details: U-251, 48 h, read-out: Activity; summary of the method: as §1
[16] = test system: SF-295; assay: Growth inhibition of human SF295 cells assessed as cell growth at 10^-5 M after 48 hrs by sulforhodamine B assay relative to control; assay type: functional; details: SF-295, 48 h, read-out: Activity; summary of the method: as §2
[17] = test system: SW-620; assay: Growth inhibition of human SW620 cells assessed as cell growth at 10^-5 M after 48 hrs by sulforhodamine B assay relative to control; assay type: functional; details: SW-620, 48 h, read-out: Activity; summary of the method: as §1
[18] = test system: HCT-15; assay: Growth inhibition of human HCT15 cells assessed as cell growth at 10^-5 M after 48 hrs by sulforhodamine B assay relative to control; assay type: functional; details: HCT-15, 48 h, read-out: Activity; summary of the method: as §3
[19] = Induction of nitric oxide release in phosphate buffer at 10^-4 M at pH 7.4 after 5 hrs by Griess colorimetric method in presence of N-acetylcysteine; assay type: physicochemical; details: pH 7.4, 5 h, 100 µM
Summary of the method: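 Final drug concentration 10^-4 M, added from DMF into 1:1 50 mM phosphate buffer (pH 7.4)/MeOH containing 5 × 10^-4 M N-acetylcysteine, at 37 °C. Nitrite read with Griess reagent after 10 min at room temperature, absorbance at 546 nm. Calibration with sodium nitrite standards (10–80 nmol/ml). Reported as mol NO per mol, n = 4 reaction mixtures.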

[20] = test system: Rattus norvegicus; assay: Antiinflammatory activity in albino rat assessed as inhibition of carrageenan-induced paw edema at 0.28 mmol/kg, po administered 30 mins prior to carrageenan-challenge measured after 3 hrs relative to control; assay type: functional
Summary of the method: (§4)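 Male albino rats in groups of four were fasted 24 h with water allowed. Dosing was oral at 0.28 mmol/kg, suspended in 0.5% w/v CMC; controls got CMC alone. After 30 min, 0.1 ml of 1% carrageenan in saline went subplantar into the right hind paw and saline into the left. Paw thickness was read by caliper before and at 1–5 h. % inhibition = [(VR−VL)control−(VR−VL)treated]/(VR−VL)control ×100. Mean ± SEM, n = 4, one-way ANOVA vs control.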

[21] = test system: Rattus norvegicus; assay: Antiinflammatory activity in albino rat assessed as inhibition of carrageenan-induced paw edema at 0.28 mmol/kg, po administered 30 mins prior to carrageenan-challenge measured after 4 hrs relative to control; assay type: functional; summary of the method: as §4
[22] = test system: Rattus norvegicus; assay: Antiinflammatory activity in albino rat assessed as inhibition of carrageenan-induced paw edema at 0.28 mmol/kg, po administered 30 mins prior to carrageenan-challenge measured after 5 hrs relative to control; assay type: functional; summary of the method: as §4
[23] = test system: CCRF-CEM; assay: Growth inhibition of human CCRF-CEM cells assessed as cell growth at 10^-5 M after 48 hrs by sulforhodamine B assay relative to control; assay type: functional; details: read-out: Activity; summary of the method: as §3
[24] = test system: K562; assay: Growth inhibition of human K562 cells assessed as cell growth at 10^-5 M after 48 hrs by sulforhodamine B assay relative to control; assay type: functional; details: K562, 48 h, read-out: Activity; summary of the method: as §3
[25] = test system: MOLT-4; assay: Growth inhibition of human MOLT4 cells assessed as cell growth at 10^-5 M after 48 hrs by sulforhodamine B assay relative to control; assay type: functional; details: MOLT-4, 48 h, read-out: Activity; summary of the method: as §2
[26] = test system: NCI-H226; assay: Growth inhibition of human NCI-H226 cells assessed as cell growth at 10^-5 M after 48 hrs by sulforhodamine B assay relative to control; assay type: functional; details: NCI-H226, 48 h, read-out: Activity; summary of the method: as §2
[27] = Growth inhibition of human EKVX cells assessed as cell growth at 10^-5 M after 48 hrs by sulforhodamine B assay relative to control; assay type: functional; details: read-out: Activity; summary of the method: as §3

| Structure (SMILES) | growth at 10 µM [1] [%] | growth at 10 µM [2] [%] | growth at 10 µM [3] [%] | growth at 10 µM [4] [%] | growth at 10 µM [5] [%] | growth at 10 µM [6] [%] | growth at 10 µM [7] [%] | growth at 10 µM [8] [%] | growth at 10 µM [9] [%] | growth at 10 µM [10] [%] | growth at 10 µM [11] [%] | growth at 10 µM [12] [%] | growth at 10 µM [13] [%] | growth at 10 µM [14] [%] | growth at 10 µM [15] [%] | growth at 10 µM [16] [%] | growth at 10 µM [17] [%] | growth at 10 µM [18] [%] | Activity [19] [mol/mol] | inhibition in vivo at 280 µmol/kg [20] [%] | further results |
| --- | --- | --- | --- | --- | --- | --- | --- | --- | --- | --- | --- | --- | --- | --- | --- | --- | --- | --- | --- | --- | --- |
| C/C(=N\O)c1ccc(NC(=O)CSc2nnc(-c3ccccc3)n2-c2ccccc2)cc1 | 92 | 20.9 | 76.2 | 63.7 | 80.5 | 90.8 | 86.2 | 87.3 | 81.4 | 81.8 | 94.5 | 48.6 | 91.8 | 82.9 | 63.6 | 52.6 | 99.8 | 84 | 0.14 | 63 | inhibition in vivo at 280 µmol/kg [21]: 67%; inhibition in vivo at 280 µmol/kg [22]: 66%; growth at 10 µM [23]: 92%; growth at 10 µM [24]: 95.8%; growth at 10 µM [25]: 95.2%; growth at 10 µM [26]: 72.4%; growth at 10 µM [27]: 91.9% |
| COc1ccc(-c2nnc(SCC(=O)Nc3ccc(/C(C)=N/O)cc3)n2-c2ccccc2)cc1OC | 68 | 47.9 | 71.8 | 91.8 | 4.74 | 42.8 | 103 | 82 | 70.9 | 91.8 | 94.6 | 87.3 | 61.8 | 80.1 | 34.4 | 39.1 | 115 | 98.6 | 0.35 | 77 | inhibition in vivo at 280 µmol/kg [21]: 79%; inhibition in vivo at 280 µmol/kg [22]: 76%; growth at 10 µM [23]: 98.5%; growth at 10 µM [24]: 105%; growth at 10 µM [25]: 91.7%; growth at 10 µM [26]: 81.9%; growth at 10 µM [27]: 71.1% |
